Data taken from ChEMBL document CHEMBL1139436, “Quantitative structure-activity relationship of sesquiterpene lactones as inhibitors of the transcription factor NF-kappaB” (J Med Chem, 2004).

How the values were obtained:
[1] = target: T1, Nuclear factor NF-kappa-B complex (Homo sapiens) (UniProt Q00653+P19838+Q04206); assay: (§1) Concentration required for complete inhibition of Nuclear factor kappa B DNA binding; format: protein-complex assay
Outline: (§2)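 Jurkat T cells (RPMI 1640, 10% FCS, penicillin/streptomycin) pretreated 1 h with sesquiterpene lactone, first at 10, 20, 50, 100 μM, then 1–5 μM or 200–300 μM as needed. Stimulated 1 h with 200 U/mL TNF-α. Total extracts (Totex high-salt buffer) analysed by EMSA with ³²P-labeled NF-κB oligonucleotide, 25 min at room temperature. IC100 is the lowest tested level fully blocking binding; intermediate values assigned the higher level. Each experiment reproduced at least once.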

[2] = target: T1, Nuclear factor NF-kappa-B complex (Homo sapiens); assay: as §1; format: protein-complex assay; design: unit not given here; outline: as §2

T1 sequence (P19838 whole entry, looked up): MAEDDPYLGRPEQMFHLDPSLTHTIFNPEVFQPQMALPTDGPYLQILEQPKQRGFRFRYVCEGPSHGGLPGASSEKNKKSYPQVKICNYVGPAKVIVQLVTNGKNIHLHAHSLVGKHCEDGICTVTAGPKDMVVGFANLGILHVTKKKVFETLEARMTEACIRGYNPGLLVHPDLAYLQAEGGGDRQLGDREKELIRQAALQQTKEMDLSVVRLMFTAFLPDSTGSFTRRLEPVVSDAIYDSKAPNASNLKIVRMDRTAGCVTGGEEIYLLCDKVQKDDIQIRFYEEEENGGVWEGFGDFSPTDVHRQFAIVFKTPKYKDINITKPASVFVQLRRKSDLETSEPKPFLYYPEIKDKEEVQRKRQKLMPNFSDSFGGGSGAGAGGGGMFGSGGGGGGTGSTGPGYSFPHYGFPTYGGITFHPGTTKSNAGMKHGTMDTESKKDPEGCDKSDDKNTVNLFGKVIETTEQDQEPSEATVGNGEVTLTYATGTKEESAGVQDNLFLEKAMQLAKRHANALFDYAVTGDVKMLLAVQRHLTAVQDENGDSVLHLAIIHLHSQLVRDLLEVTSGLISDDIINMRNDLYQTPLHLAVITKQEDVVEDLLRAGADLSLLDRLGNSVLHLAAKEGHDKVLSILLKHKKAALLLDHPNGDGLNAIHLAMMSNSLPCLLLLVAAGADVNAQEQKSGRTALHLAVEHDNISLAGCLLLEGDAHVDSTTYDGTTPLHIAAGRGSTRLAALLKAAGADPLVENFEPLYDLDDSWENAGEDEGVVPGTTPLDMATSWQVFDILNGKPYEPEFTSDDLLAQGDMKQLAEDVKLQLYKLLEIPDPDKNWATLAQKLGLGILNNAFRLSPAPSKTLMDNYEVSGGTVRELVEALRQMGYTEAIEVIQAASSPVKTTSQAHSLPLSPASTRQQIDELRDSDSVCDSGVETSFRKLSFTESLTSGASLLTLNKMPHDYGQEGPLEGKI
T1 sequence (Q00653 whole entry, looked up): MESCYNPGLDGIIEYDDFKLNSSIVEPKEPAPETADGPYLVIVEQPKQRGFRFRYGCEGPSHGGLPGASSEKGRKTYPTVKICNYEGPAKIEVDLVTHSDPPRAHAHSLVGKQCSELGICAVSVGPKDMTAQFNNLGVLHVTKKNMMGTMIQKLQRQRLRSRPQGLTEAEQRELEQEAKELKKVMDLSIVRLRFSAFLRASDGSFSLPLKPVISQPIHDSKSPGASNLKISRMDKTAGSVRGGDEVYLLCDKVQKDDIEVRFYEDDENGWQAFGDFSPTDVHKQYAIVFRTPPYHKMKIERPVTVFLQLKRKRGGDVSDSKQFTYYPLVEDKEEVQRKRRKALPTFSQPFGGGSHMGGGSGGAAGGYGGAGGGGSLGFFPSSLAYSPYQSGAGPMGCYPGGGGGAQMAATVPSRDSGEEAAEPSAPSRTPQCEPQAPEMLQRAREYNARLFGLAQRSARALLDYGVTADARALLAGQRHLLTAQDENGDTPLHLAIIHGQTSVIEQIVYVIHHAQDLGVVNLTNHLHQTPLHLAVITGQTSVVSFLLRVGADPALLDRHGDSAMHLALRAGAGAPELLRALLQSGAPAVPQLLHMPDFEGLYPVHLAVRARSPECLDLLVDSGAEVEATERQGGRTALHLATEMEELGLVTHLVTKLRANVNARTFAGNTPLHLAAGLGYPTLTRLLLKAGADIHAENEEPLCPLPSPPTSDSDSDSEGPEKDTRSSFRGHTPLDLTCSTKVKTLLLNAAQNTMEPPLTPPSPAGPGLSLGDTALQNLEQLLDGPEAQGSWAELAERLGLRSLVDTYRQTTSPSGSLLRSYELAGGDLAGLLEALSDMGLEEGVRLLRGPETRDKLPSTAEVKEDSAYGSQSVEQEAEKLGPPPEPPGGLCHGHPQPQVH
T1 sequence (Q04206 whole entry, looked up): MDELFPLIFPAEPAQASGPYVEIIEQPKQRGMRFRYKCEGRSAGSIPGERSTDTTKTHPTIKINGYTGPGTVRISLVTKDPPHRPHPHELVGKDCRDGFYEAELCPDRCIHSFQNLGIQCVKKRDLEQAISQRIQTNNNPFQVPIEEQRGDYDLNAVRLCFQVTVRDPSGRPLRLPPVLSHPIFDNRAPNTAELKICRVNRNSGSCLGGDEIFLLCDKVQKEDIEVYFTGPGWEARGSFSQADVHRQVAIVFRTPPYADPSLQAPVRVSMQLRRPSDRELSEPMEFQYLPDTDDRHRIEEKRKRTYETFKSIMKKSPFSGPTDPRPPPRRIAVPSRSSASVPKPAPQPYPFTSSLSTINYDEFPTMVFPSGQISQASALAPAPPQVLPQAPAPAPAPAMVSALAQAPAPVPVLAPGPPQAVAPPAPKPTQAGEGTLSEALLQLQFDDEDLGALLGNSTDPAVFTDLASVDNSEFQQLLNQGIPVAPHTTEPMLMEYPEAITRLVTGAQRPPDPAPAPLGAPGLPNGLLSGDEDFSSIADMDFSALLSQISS

SMILES | IC100 [1] [µM] | pIC100 [2]
C=C1C(=O)O[C@H]2C/C(CO)=C\CC/C(COC(=O)C(C)C)=C\C[C@H]12 | 50 | -1.69
C=C1C(=O)C[C@H]2C(=C)C(=O)O[C@@H]2/C=C(/COC(=O)C(C)C)CC[C@H]1OC | 25 | -1.39
C=C1C(=O)O[C@@H]2/C=C(/COC(=O)CC(C)C)CC/C=C(/CO)C(=O)C[C@@H]12 (stereo in doubt; 5) | 12.5 | -1.09
C=C1[C@@H]2[C@H]3OC(=O)C(=C)[C@@H]3CC[C@](C)(O)[C@@H]2C[C@@H]1O | 200 | -2.3
CC[C@@H](C)[C@@]1(O)O[C@H]2C[C@@]3(C)OC(=CC3=O)/C(COC(C)=O)=C\[C@H]3OC(=O)[C@@]1(C)C23 (some centres not stated) | 5 | -0.69
C=C(CO)C(=O)OC/C1=C/C[C@@H]2C(=C)C(=O)O[C@H]2C/C(COC(C)=O)=C\CC1 | 50 | -1.69
C=C1C(=O)O[C@@H]2/C=C(/COC(=O)C(C)C)CC/C=C(/CO)[C@H](O)C[C@@H]12 | 100 | -2
C=C1C(=O)O[C@@H]2[C@H]3C(CO)=CC(=O)C3=C(C)CC[C@@H]12 | 50 | -1.69
C=C1C(=O)O[C@@H]2C[C@H](C)C3=CC(=O)[C@H](C)[C@@H]3C[C@H]12 | 50 | -1.69
C=C1C(=O)O[C@@H]2/C=C(/C)[C@]3(O)O[C@@](C)(C[C@@H]3OC)C[C@@H](OC(=O)C(C)C)[C@@H]12 | 200 | -2.3
C=C(CO)C(=O)OC/C1=C/C[C@@H]2C(=C)C(=O)O[C@H]2C/C(CO)=C\CC1 | 20 | -1.3
C=C1C(=O)O[C@H]2/C=C(\C)[C@@H](O)CC/C(C)=C/C[C@H]12 | 200 | -2
C=C1C(=O)O[C@@H]2/C=C(/COC(=O)C(C)C)CC/C=C(/CO)C(=O)C[C@@H]12 | 12.5 | -1.09
C=C1C(=O)O[C@@H]2C3=C(C(=O)C[C@@H]3C)[C@@H](C)CC[C@@H]12 | 20 | -1.3

Results, then the compound that gave them:

IC100 [1] [µM] | pIC100 [2] | SMILES
10 | -1 | C=C1C(=O)O[C@H]2[C@H]1[C@@H](OC(=O)/C(C)=C/C)C/C(C)=C\[C@@]1(OC)C=C(C)[C@@H]2O1
200 | -2.3 | C=C(C)C(=O)O[C@@H]1C[C@]2(C)CC[C@@](OC)(O2)/C(C)=C\[C@H]2OC(=O)C(=C)[C@@H]21
5 | -0.69 | C=C(C)C(=O)O[C@H]1/C(C=O)=C\CC/C(C)=C\[C@H]2OC(=O)C(=C)[C@@H]2[C@@H]1O
200 | -2.3 | C=C1C(=O)OC2/C=C(/C)CC/C=C(/C)[C@@H](OC(C)=O)C[C@@H]12 (some centres not stated)
50 | -1.69 | C=C1C(=O)O[C@@H]2/C=C(/C)[C@H](OC(C)=O)C/C=C(/C)CC[C@@H]12
5 | -0.69 | C=C(C)C(=O)O[C@H]1[C@H]2C(=C)C(=O)O[C@@H]2/C=C(/COC(C)=O)CC/C=C(/C=O)[C@@H]1O
5 | -0.69 | C=C1C(=O)O[C@H]2[C@H]1[C@H](OC(=O)C(C)C)[C@@H](OC(C)=O)/C(C=O)=C\CCC1(CO1)[C@@H]2O (some centres not stated)
200 | -2.3 | C=C(C)C(=O)O[C@@H]1C[C@]2(C)CC[C@@](O)(O2)[C@@H](C)C[C@H]2OC(=O)C(=C)[C@H]12
10 | -1 | C=C(C)C(=O)O[C@H]1C/C(C)=C/C(=O)/C=C(/C)[C@H](O)[C@H]2OC(=O)C(=C)[C@@H]21
20 | -1.3 | C=C(C)C(=O)O[C@H]1C[C@@]2(C)OC(=CC2=O)/C(CO)=C\[C@H]2OC(=O)C(=C)[C@H]12
20 | -1.3 | C=C(C)C(=O)O[C@@H]1C[C@@](C)(O)[C@@H]2C(=O)C=C(C)[C@@H]2[C@H]2OC(=O)C(=C)[C@@H]21
5 | -0.69 | C=C1C(=O)O[C@@H]2/C=C(/C)C3=CC(=O)[C@@](C)(C[C@@H](OC(=O)/C(C)=C/C)[C@@H]12)O3
5 | -0.69 | C=C(C)C(=O)O[C@@H]1/C=C(/C=O)CCCC(=C)[C@H](O)[C@H]2OC(=O)C(=C)[C@@H]21
10 | -1 | C=C(C)C(=O)O[C@H]1[C@H]2C(=C)C(=O)O[C@@H]2[C@@H](O)C(=C)CC/C=C(/C=O)[C@@H]1OC(C)=O
10 | -1 | C=C(C)C(=O)O[C@@H]1C=C(C=O)CCCC(=C)[C@H](O)[C@H]2OC(=O)C(=C)[C@@H]21
12.5 | -1.09 | C=C1C(=O)O[C@@H]2/C=C(/COC(=O)CC(C)C)C[C@H](OC(C)=O)/C=C(/CO)C(=O)C[C@@H]12
10 | -1 | C=C1C(=O)O[C@H]2C[C@]3(C)O[C@@H]3C[C@@H](OC(C)=O)C3=C[C@@H](OC3=O)[C@H]12
